Assay outcomes from PubChem.
Shown is part of a subset that was picked to be rich in hits.
UPR CHOP act: activators of apoptotic CHOP UPR arm, primary screen, cell-based, CHO-CHOP luciferase reporter, luminescence, uHTS | 330,000 tested, 0.34% active | UPR activation; percent of tunicamycin response over DMSO baseline | activation, % at 10 µM | AID 449763, 2010;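 active = at 10 µM dose, activation of 40% or more, normalized to positive control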;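 note: 100% = tunicamycin at 10 µg/mL and 0% = DMSO alone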
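Evaluation: % reporter activation, DMSO baseline versus tunicamycin full activation; System: CHO-CHOP luciferase reporter cell line; Input: 500 cells/well; Incubation: 6 h compound treatment, 37 °C; Measured by: Steady-Glo luciferase luminescence; Dosing: one dose, 10 µM in 0.5% DMSO; Buffer or medium: F12 medium, 10% FBS; Benchmarks: positive tunicamycin 10 µg/mL, negative DMSO alone.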
GAA850 FXN act: FXN promoter activators, primary screen, cell-based, luciferase luminescence, HEK293 lucGAA850 | HEK293 lucGAA850 FXN promoter luciferase reporter, 24 h; percent of 10 µM SAHA response | activation, % at 6 µM | 360,000 tested, 0.56% active;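 active = activation above the average of all compounds screened plus 3 SD, cutoff fixed separately per campaign, cut at about 7.5% in these data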;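 note: 0% = DMSO wells and 100% = 10 µM SAHA wells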
UPR XBP1 act: activators of adaptive XBP1 UPR arm, primary screen, cell-based, CHO-XBP1 luciferase reporter, luminescence, uHTS; AID 463104, 2010; IRE1-XBP1 UPR activation; percent of tunicamycin response, DMSO as zero; 330,000 tested, 0.33% active; activation, % at 20 µM;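 active = versus positive control, 20 µM dose yields 30% or more activation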;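 note: 100% = tunicamycin at 10 µg/mL and 0% = DMSO only wells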
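incubation = overnight seeding at 37 °C, 6 h compound treatment at 37 °C | assay system = CHO-XBP1 cells stably carrying IRE1-XBP1-driven luciferase reporter | input = 1000 cells per well | detection = luciferase luminescence | dosing = single point, 20 µM final compound, 1% DMSO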
CHOP inhibitor: inhibitors of CHOP promoter induction, primary screen, cell-based, unfolded protein response, luciferase reporter; AID 2732, 2010; CHO-K1 CHOP-promoter luciferase, tunicamycin-induced, 15-18 h; 220,000 tested, 3.8% active; inhibition, % at 10 µM;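 active = compounds that reduced the stress-induced luciferase reporter signal by more than about 70% of percent inhibition, limit read from the data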;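 note: 0% = tunicamycin plus vehicle and 100% = wells without tunicamycin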
CHOP confirm: retest of CHOP induction inhibitors, confirmation, cell-based; 2,100 tested, 45% active; shares compounds with CHOP inhibitor; CHO-CHOP promoter luciferase reporter, tunicamycin-induced, luminescence; inhibition, % at 10 µM;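 active = mean of three repeat readings of reporter signal inhibition above a set limit, cut at about 70% in these data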;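 note: 0% = tunicamycin plus vehicle and 100% = wells lacking tunicamycin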
* = called active by the depositor; x = not tested or not shown.

SMILES | UPR CHOP act | GAA850 FXN act | UPR XBP1 act | CHOP inhibitor | CHOP confirm
Cc1cc(C)cc(OCc2ccc(C(=O)N3N=C(C(F)F)CC3(O)C(F)F)o2)c1 (configuration not stated) | 0 | 1 | 2 | 102* | 57
COc1ccc(-c2ccc(-c3noc(-c4ccccc4)n3)c(OC)n2)cc1 | -1 | -1 | 0 | -4 | x
CCOC(=O)c1cc(-c2cccs2)nc2c1c(C)nn2-c1ccccn1 | -2 | 2 | 9 | 99* | 100*
CC(=O)c1ccc(OC2(C)CCN(Cc3cc4ccccc4[nH]3)C2)cc1 (configuration not stated) | x | 4 | x | x | x
COCCN(C(=O)COC(=O)c1ccc2c(c1)OCO2)c1c(N)n(Cc2ccccc2)c(=O)[nH]c1=O | x | -1 | x | x | x
CC(C)(C)OC(=O)N1CCc2onc(-c3ccc(N)cc3)c2C1=O | x | 3 | x | x | x
FC(F)(F)c1cc(Nc2ccccc2)nc(-c2ccccn2)n1 | 1 | 1 | -3 | x | x
N#CC(c1ccccc1O)N1N=C(c2ccccc2)CC1c1ccccc1 (configuration not stated) | 13 | 8.2* | 13 | 97* | 26
S=C(Nc1ccc(Cl)c(Cl)c1)NC1CCN(Cc2ccccc2)CC1 | 3 | -5 | 14 | 105* | 37
CSc1ccc(Cn2c(C)c(C(=O)NCc3ccco3)sc2=O)cc1 | x | 0 | x | x | x
CCOC(=O)/C=C/S(=O)(=O)c1ccc(NC(C)=O)cc1 | -12 | -19 | -8 | x | 121*
COc1ccc(/C=N/n2c(N)nc(-c3ccccc3)c2-c2ccccc2)cc1 | 2 | 2 | 0 | 104* | 52
N=C1/C(=C\c2ccc(-c3ccc(C(=O)O)cc3)o2)C(=O)N=C2SC=C(c3ccccc3)N12 | x | -1 | x | 100* | 38
O=C(N/N=C/c1ccccn1)c1cc(-c2ccc3ccccc3c2)n[nH]1 | 2 | 2 | 3 | 103* | 114*
Cc1ccnc(N2CCC(C(=O)Nc3ccc4c(c3)CCC4)CC2)n1 | -3 | -1 | 0 | 23 | x
CC(=O)Nc1ccc(C=C(C#N)c2ccc(C)cc2)cc1 | x | 4 | x | x | x
CNC(=O)C[C@H]1C(=O)N(c2ccc(Br)cc2)C[C@@H]1C | x | 1 | x | x | x
CCCNC(=O)C1(C)CCN(C(=O)c2sccc2C)C1 (configuration not stated) | x | -1 | x | x | x
CC1(Oc2ccc3ccccc3c2)CCN(Cc2cccn2-c2nccs2)C1 (configuration not stated) | x | 3 | x | x | x
COc1ccc(C(NC(=O)C2CCN(C/C=C/c3ccc(OC(C)=O)c(OC)c3)CC2)c2ccccn2)cc1 (configuration not stated) | x | 0 | x | x | x
CCN1CCN(Cc2ccc(NC(=O)c3cc(NC(=O)c4nccnc4N)cc(OC)c3)cc2C(F)(F)F)CC1 | 0 | 3 | 3 | 21 | x
CCCNC(=O)C1(C)CCCN(C(=O)Cc2cccc(OC)c2)C1 (configuration not stated) | x | -2 | x | x | x
CCC(C)c1ccc(O)c(NC(=S)NC(=O)c2cccs2)c1 (configuration not stated) | x | -1 | x | x | x
COCCn1c(SCC(=O)Nc2ccc(C)cc2C)nc2c(oc3ccccc32)c1=O | -1 | 1 | -1 | 101* | 22
COc1ccccc1NC(=O)COC(=O)/C=C/c1cccs1 | 0 | 2 | 0 | x | x
SMILES | UPR CHOP act | GAA850 FXN act | UPR XBP1 act | CHOP inhibitor | CHOP confirm
COc1ccc(-c2ccc(CN3C(C(C)C)C(=O)N(Cc4cn(CCC5OCCO5)nn4)CCS3(=O)=O)cc2)cc1 (configuration not stated) | x | 1 | x | x | x
OCc1ccccc1-c1nc(NCc2ccccc2)nc2ccsc12 | x | -1 | x | x | x
Cc1ccc(Cc2cnc(NC(=O)c3ccco3)s2)cc1 | -1 | 1 | -5 | 31 | x
COC(=O)C(Nc1ccccc1Cl)(c1cc(C)c(O)c(C)c1)C(F)(F)F (configuration not stated) | 1 | -5 | -1 | 109* | 97*
COc1ccc(C(=O)c2c(C(F)(F)F)oc3c2C(=O)c2ccccc2C3=O)cc1OC | 6 | -2 | -5 | 106* | 71
c1ccc2c(-c3c[nH]c4ccccc34)c3ccccc3nc2c1 | -1 | -3 | 1 | 98* | -18
CCOC(=O)c1[nH]c2ccc(Cl)cc2c1-c1ccccc1 | 8 | 4 | 2 | 97* | 120*
CSc1ncccc1C(=O)N1CCC1(C)C(=O)NC(C)C (configuration not stated) | x | 0 | x | x | x
COc1ccc(C(=O)N2CCCC(c3cc(C(=O)Nc4ccccc4)no3)C2)cc1 (configuration not stated) | x | 2 | x | x | x
COc1ccc(C(=O)NNC(=O)c2ccccn2)cc1 | -12 | -12 | -8 | 104* | 124*
Cn1c(CCNC(=O)c2ccc(Cl)c(Cl)c2)nnc1SCc1ccc(Cl)c(Cl)c1 | -2 | -2 | -1 | 100* | 52
CCc1nnc(NC(=O)CSc2ccc(-c3nc4ccc(C)cc4[nH]3)cn2)s1 | 1 | 3 | 2 | 100* | 1
O=C(N/N=C/c1cccc(O)c1)c1ccc(COc2ccc3c(c2)CCC3)o1 | 3 | 0 | -2 | 109* | -4
CC(O)(c1ccc(F)c(F)c1)c1nc(-c2cc3ccccc3o2)cs1 (configuration not stated) | x | 1 | x | x | x
Cc1cc2ncn(/N=C/c3ccc4c(c3)OCO4)c2cc1C | 0 | 3 | 3 | 96* | 66
COc1ccc(NS(=O)(=O)c2ccc(O)c(NC(=O)c3cc4c(C)nn(-c5ccc(F)cc5)c4s3)c2)cc1 | 9 | 2 | -3 | 108* | 115*
CC1(Oc2cccc(F)c2)CCN(Cc2ccc(-c3ccccn3)cc2)C1 (configuration not stated) | x | -2 | x | x | x
COc1ccc(Nc2nc(Cl)nc(Nc3ccc(OC)cc3OC)n2)c(OC)c1 | 1 | 4 | 1 | 18 | x
O=C(Nc1ccc(-c2nc3ccccc3o2)cc1)c1ccc(N2CCOCC2)c([N+](=O)[O-])c1 | -6 | -2 | -6 | 101* | 114*
COc1ccc(/C=N/N(Cc2ccccc2)c2ccccc2)cc1O | 3 | 1 | 2 | 104* | 12
CCc1nc2ccc(C(=O)NCCCn3ccnc3)cn2c1N(C)Cc1cccs1 | x | -2 | x | x | x
O=C(N/N=C/c1ccco1)c1cc(-c2ccc3ccccc3c2)n[nH]1 | 0 | 3 | -4 | 110* | 4
CC(C)NC(=O)NC(=O)COC(=O)c1ccc(S(=O)(=O)Nc2ccccc2)cc1 | -1 | 2 | -1 | 34 | x
Cn1cnc([N+](=O)[O-])c1S(=O)(=O)c1ccc(Cl)cc1 | x | 5 | x | 109* | 116*
